Source: PubChem BioAssay
PolyA inh = polyadenylation inhibitors in yeast reporter cells, primary screen, luminescence, S. cerevisiae; S. cerevisiae SKY197-pL101 polyadenylation reporter, beta-gal luminescence; efflux-impaired pdr1/pdr3 knockout yeast; score 100 = 6 SD above DMSO; activity score, % at 12 µM; actives 0.02% (n = 300,000);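 active means lowest replicate activity score at least 50, where 100 means six control SD above control mean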;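 further: yeast exposed to compound for 9 h at 30 °C; higher score means more reporter readthrough which indicates perturbed polyadenylation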
CHT PAM = CHT positive allosteric modulators, primary screen, cell-based, membrane potential dye, choline EC20. AID 488977, 2010. High affinity choline transporter 1 (Homo sapiens), Q9GZV3. B-score at 10 µM. CHT-expressing cells; hits give high values; LV-AA mutant CHT in HEK293 cells. actives 0.49% (n = 310,000);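 active means initial fluorescence not abnormally high and integrated response B-score, plate-corrected, over 3 SD above library mean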
Target sequence (Q9GZV3 whole entry, looked up): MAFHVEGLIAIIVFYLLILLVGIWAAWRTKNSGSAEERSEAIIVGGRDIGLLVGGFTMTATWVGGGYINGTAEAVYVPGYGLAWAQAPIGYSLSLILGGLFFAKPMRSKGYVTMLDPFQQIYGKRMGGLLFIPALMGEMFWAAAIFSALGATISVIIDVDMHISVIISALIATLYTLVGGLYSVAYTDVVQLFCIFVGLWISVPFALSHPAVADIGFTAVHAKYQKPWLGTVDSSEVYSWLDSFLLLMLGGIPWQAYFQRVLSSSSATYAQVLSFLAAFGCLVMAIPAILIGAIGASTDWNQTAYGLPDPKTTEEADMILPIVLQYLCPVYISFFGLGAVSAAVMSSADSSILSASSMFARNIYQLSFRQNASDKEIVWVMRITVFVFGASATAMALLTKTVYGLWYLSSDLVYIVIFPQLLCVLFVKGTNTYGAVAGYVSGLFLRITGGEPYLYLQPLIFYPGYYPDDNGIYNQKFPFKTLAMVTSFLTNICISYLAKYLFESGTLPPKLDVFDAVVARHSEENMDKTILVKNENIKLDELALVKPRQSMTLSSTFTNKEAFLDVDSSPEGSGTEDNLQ
T cruzi repl = inhibitors of intracellular T. cruzi growth, primary screen, luminescence, NIH3T3 host cells | T. cruzi beta-gal in NIH3T3, 90 h | inhibition, % (no concentration beside the values) | actives 1.4% (n = 300,000) | AID 1885, 2009;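 active means mean inhibition across valid replicates above about 55%, limit read from the data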;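 further: signal also drops with host cell toxicity which is not excluded here; higher percent means less beta-gal luminescence so fewer parasites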
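assay system = mouse NIH/3T3 fibroblasts infected with β-gal-expressing T. cruzi Tulahuen C4 | input = 5,000 NIH/3T3 host cells per well | buffer or medium = DMEM plus 2% FBS | timing = 3 h host attachment, then at least 90 h co-culture | measured by = GalScreen luminescence, 60 min | evaluation = luminescence reflecting intracellular parasite burden, expressed as percent inhibition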
CHT block = inhibitors of human choline transporter CHT; B-score at 10 µM; CHT-expressing cells, membrane potential dye, choline response; hits give low values; actives 0.86% (n = 310,000); High affinity choline transporter 1 (Homo sapiens), Q9GZV3;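 active means B-score over 3 SD under the library average, and starting fluorescence ratio not unusually high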;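 further: choline stimulus applied at its EC90 after an EC20 pre-addition; B-score computed on integrated fluorescence ratio after choline addition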
Numbers stand for hits; . = inactive; / = not tested or not shown. The list is not random: actives were taken first. Their share in the collection is about 2.6%.

SMILES	PolyA inh	CHT PAM	T cruzi repl	CHT block
Cc1cc(N2CCN(S(=O)(=O)c3ccc(Cl)c(Cl)c3)CC2)c2ccccc2n1	.	.	/	.
CCN(CC)S(=O)(=O)c1ccc(Cl)c(C(=O)Nc2nncs2)c1	.	.	.	.
CC(C)[C@H](NC(=O)c1c(F)cccc1F)C(=O)Nc1cccc(Br)c1	.	.	.	.
Cc1ccc(CNS(=O)(=O)c2ccc3c(c2)OCCO3)cc1	.	.	.	.
CN1CCN(CCCNC(=O)c2ccc(CSCc3cccc(Cl)c3)o2)CC1	.	.	.	.
CCC1Oc2ccc(C)cc2N(CC(=O)N(Cc2ccncc2)Cc2ccco2)C1=O (stereo not given)	.	.	.	.
COC(=O)Cc1c[nH]c2cccc(OCC(O)CN(Cc3ccccc3)C(C)C)c12 (stereo not given)	.	.	.	.
O=C(CCCn1c(=O)[nH]c2ccccc2c1=O)NC1CCCCCC1	.	.	.	.
O=C(CC1C(=O)NCCN1C(=O)Nc1ccccc1)Nc1cccc(Cl)c1 (stereo not given)	.	.	.	.
COCC1CCN(Cc2cn[nH]c2-c2cc3ccccc3o2)C1 (stereo not given)	.	.	69	.
COc1ccc2nc3cc(Cl)ccc3c(Nc3cc(CN4CCCC4)c(O)c(CN4CCCC4)c3)c2n1	.	.	59	.
Cc1cccc(-n2ncc3c2CCCC3NC(=O)CCCN2CCCCC2=O)c1C (stereo not given)	.	.	.	.
COc1cc2c(C(=O)NCCCN3CC(C)CC(C)C3)cn(CC(C)C)c(=O)c2cc1OC (stereo not given)	.	.	.	-5.77
Cc1cc(C)c(OCCN(C)Cc2ccccc2)c(Br)c1	.	.	57	.
CCOC(=O)c1sc(NC(=O)c2ccc(Cl)s2)cc1C	.	.	.	.
OC(CNCC(c1ccc(Cl)cc1Cl)c1c[nH]c2ccccc12)c1ccccc1 (stereo not given)	.	.	82	.
O=C(COc1ccc(/C=N/NC(=O)c2ccccc2)cc1)Nc1ccc([N+](=O)[O-])cc1	.	.	.	.
CCC(=O)NC(c1ccc(OC)c(OC)c1)c1cc(Cl)c2cccnc2c1O (stereo not given)	.	/	62.4	/
CCCC(NCC(O)COc1ccc(-c2ccccc2)cc1)c1ccccc1 (stereo not given)	.	.	66	.
Cc1cc(C)cc(N(CC(=O)NC2CCCC2)C(=O)CCC(=O)Nc2nc(C)cs2)c1	.	.	.	.
O=C1S/C(=C\c2ccc(O)c([N+](=O)[O-])c2)C(=O)N1c1ccccc1Cl	83	.	.	.
COc1ccc(N=Nc2n(C)c3ccccc3[n+]2C)cc1	.	/	64	/
CCN(CC)C(=O)c1cc([N+](=O)[O-])cc2c1-c1ccc([N+](=O)[O-])cc1C2=C(C#N)C#N	.	.	.	.
Cc1ccccc1OCC(O)CN1CCN(C)CC1 (stereo not given)	.	.	63	.
CCCOCc1ccc(O)c2ncccc12	.	.	57	.
SMILES	PolyA inh	CHT PAM	T cruzi repl	CHT block
CC(C(=O)N1CCc2ccccc2C1)N1C(=O)c2ccccc2C1=O (stereo not given)	.	.	.	.
CCOC(=O)C1CCCN(S(=O)(=O)c2cc3c4c(c2)CCC(=O)N4CCC3)C1 (stereo not given)	.	.	.	.
CCCC(=O)NC(c1ccc(C)cc1)c1ccc2cccnc2c1O (stereo not given)	.	.	72	.
Cc1ccc(-n2sc3ccccc3c2=O)cc1	.	.	74	.
C[n+]1c2n(c3ccccc31)N=C(c1ccc(Br)cc1)CS2	.	.	.	.
CCOc1cc(C(=O)Nc2ccc(S(=O)(=O)NC3=NCCCCC3)cc2)cc(Br)c1OC	.	.	.	.
Cc1cc(C)c2c(n1)nn1c(NCCCN(C)C)cc(C)nc21	.	8.06	.	.
CCOc1ccc(S(=O)(=O)NCCC(=O)OCC(=O)N2CC(=O)Nc3ccccc32)cc1	.	.	.	.
CCOC(=O)c1sc(NC(=O)Nc2ccc(Cl)cc2)cc1C	.	.	65	.
CCn1c(NCc2cc(Br)ccc2NS(=O)(=O)c2ccc(C)cc2)nc2ccccc21	.	.	63.9	.
Cc1c(C(=O)Nc2cccc([N+](=O)[O-])c2)cnn1-c1ccccc1	.	.	.	.
O=C(c1ccc(-c2ccccc2)cc1)C1CCCN(Cc2ccncc2)C1 (stereo not given)	.	.	55	.
CCOC(=O)C1=C(COC(=O)c2cc(OC)c(OC)cc2[N+](=O)[O-])NC(=O)NC1C (stereo not given)	.	.	.	.
COc1ccccc1N(C)S(=O)(=O)c1ccc(C)c(C(=O)Nc2nccs2)c1	.	.	.	.
Nc1ccc(C(=O)CC(=O)Nc2ccc(Cl)cc2)cc1	.	.	.	.
CCOC(=O)N/N=C/c1ccc(OCCSc2ccc(Cl)cc2)c(OC)c1	.	.	.	.
CN(CCc1ccccn1)Cc1ccc(Cl)cc1	.	.	56.2	.
O=C(O)CCCN1C(=O)/C(=C\c2ccccc2OCc2ccccc2)SC1=S	.	.	.	-7.7
COc1ccc(C2Nc3ccccc3C(=O)N2c2ccc(C)cc2)cc1Cn1cc([N+](=O)[O-])cn1 (stereo not given)	.	.	.	.
COC(=O)C1=C(CS(=O)(=O)c2ccc(OC)c(OC)c2)NC(=O)NC1c1ccc(O)c(OC)c1 (stereo not given)	.	.	.	.
Cc1cc(-n2c(C)cc(C(=O)CCl)c2C)no1	.	.	79	.
Cc1ccc(-n2nc3c(=O)n(CCCC(=O)N4CCC(C)CC4)nc(C)c3c2C)cc1	.	.	.	.
CCOC(=O)c1c(C)n(CC(O)CN(C)C)c2cc(Br)c(OC)cc12 (stereo not given)	.	.	79	.
O=C(NC(Nc1nc2ccc([N+](=O)[O-])cc2s1)(C(F)(F)F)C(F)(F)F)c1ccccc1Cl	.	.	55.3	.
Cc1cc2cc(CNC(=O)c3cc4ccccc4o3)ccc2n1C	/	.	65	.
SMILES	PolyA inh	CHT PAM	T cruzi repl	CHT block
O=C1CCCN1CCCN=c1c([N+](=O)[O-])nn(-c2ccc(Cl)cc2)n1O	.	/	68	/
Cc1ccc(S(=O)(=O)N2CCC3(CC2)OCCO3)cc1	.	.	.	.
CN1CCN(CCCNC(=O)c2cn(C3CCCCC3)c(=O)c3c2c2ccccc2n3C)CC1	.	.	.	-5
O=C(NNC(=O)c1ccccc1C(=O)O)c1ccc(-c2ccccc2)cc1	.	.	.	-6.7
CCCCCCC(=O)N1C/C=C\C(c2ccc(OC)cc2)N(Cc2ccc(F)cc2)C(=O)[C@H]1Cc1ccccc1 (stereo not given in full)	.	.	.	.
CS(=O)(=O)Nc1ccc2c(c1)C(=O)OC2	.	.	.	.
Cc1ccc(N(C)S(=O)(=O)c2ccc(-c3cnc(C4CC4)o3)cc2)cc1	.	6.4	.	.
